The record followed here is ChEMBL document CHEMBL4138282, “An Anti-Inflammatory PPAR-γ Agonist from the Jellyfish-Derived Fungus Penicillium chrysogenum J08NF-4” (J Nat Prod, 2018).

Type in all cases: cell-based
Data set [1] has as its target T1, Peroxisome proliferator-activated receptor gamma (Mus musculus) (UniProt P37238).
T1 sequence (whole entry): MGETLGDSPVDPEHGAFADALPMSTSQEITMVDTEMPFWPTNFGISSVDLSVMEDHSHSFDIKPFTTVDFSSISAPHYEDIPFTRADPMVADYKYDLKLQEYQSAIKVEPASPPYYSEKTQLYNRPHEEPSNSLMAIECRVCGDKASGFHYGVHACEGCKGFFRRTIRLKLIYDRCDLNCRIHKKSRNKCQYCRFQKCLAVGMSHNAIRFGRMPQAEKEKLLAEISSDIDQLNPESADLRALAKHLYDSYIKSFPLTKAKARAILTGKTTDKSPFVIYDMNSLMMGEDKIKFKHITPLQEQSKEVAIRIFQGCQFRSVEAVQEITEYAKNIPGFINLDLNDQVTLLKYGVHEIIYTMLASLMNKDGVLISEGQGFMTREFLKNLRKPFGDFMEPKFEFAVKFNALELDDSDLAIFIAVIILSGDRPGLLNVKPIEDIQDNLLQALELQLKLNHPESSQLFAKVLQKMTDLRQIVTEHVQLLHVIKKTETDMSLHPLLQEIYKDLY
As to the kind of experiment: Agonist activity at PPARgamma in mouse RAW264.7 cells assessed as increase in protein expression level in nuclear fractions at 30 uM after 24 hrs by Western blot assay relative to control. The essentials:
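Treated RAW 264.7 cells at 10 or 30 μM for 24 h, with rosiglitazone 10 or 30 μM as comparator. Nuclear fractions isolated by NE-PER extraction, protein by BCA, PPAR-γ by Western blot normalized to nuclear TFIIB; three independent experiments.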
(In general: A western blot detects proteins with antibodies after separation by electrophoresis.)

Data set [2] deals with T1, Peroxisome proliferator-activated receptor gamma (Mus musculus). Nature of the data set: Agonist activity at PPARgamma in LPS-stimulated mouse RAW264.7 cells assessed as inhibition of NF-kappaB signaling by measuring reduction in NO production pretreated with compound for 1 hr followed by LPS stimulation measured after 24 hrs by Griess assay. Summed up:
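Supernatant mixed 1:1 with Griess reagent, 20 min at 37 °C in the dark, A520; nitrite quantified against 0–100 μM sodium nitrite standards.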
For orientation: The Griess reaction detects nitrite, a stable product of nitric oxide.

For data set [3] the target is unchanged. Nature of the data set: Agonist activity at PPARgamma in LPS-stimulated mouse RAW264.7 cells assessed as inhibition of NF-kappaB signaling by measuring reduction in IL-6 production pretreated with compound for 1 hr followed by LPS stimulation measured after 24 hrs by ELISA. On the technique in general: In an ELISA, binding on a coated surface is turned into a signal by an enzyme label.

For data set [4], the target named is T2, Peroxisome proliferator-activated receptor gamma (Homo sapiens) (UniProt P37231).
T2 sequence (whole entry): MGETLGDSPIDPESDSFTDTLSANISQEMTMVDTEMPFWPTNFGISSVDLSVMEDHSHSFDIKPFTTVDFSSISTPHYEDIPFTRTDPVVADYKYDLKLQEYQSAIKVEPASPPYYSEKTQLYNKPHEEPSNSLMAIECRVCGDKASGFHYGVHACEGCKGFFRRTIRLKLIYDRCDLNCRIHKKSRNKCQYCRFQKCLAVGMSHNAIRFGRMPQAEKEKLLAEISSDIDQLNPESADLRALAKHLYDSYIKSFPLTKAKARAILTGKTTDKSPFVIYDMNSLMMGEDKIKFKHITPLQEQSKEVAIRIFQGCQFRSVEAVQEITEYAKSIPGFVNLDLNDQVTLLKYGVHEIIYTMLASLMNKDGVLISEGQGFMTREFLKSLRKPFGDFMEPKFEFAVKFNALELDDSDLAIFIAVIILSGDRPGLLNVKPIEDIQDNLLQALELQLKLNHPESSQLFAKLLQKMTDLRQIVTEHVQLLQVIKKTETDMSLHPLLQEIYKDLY
As to the kind of experiment: Agonist activity at full length human flag-tagged PPARgamma1 […] expressed in rat Ac2F cells coexpressing PPRE-X3-TK at 20 uM after 6 hrs by one-glo luciferase reporter gene assay relative to control. The essentials:
(§1)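 Rat Ac2F cells at 70–80% confluence transfected by Lipofectamine 2000 with PPRE-X3-TK-luc (1 μg/well) plus pFlag-PPAR-γ1 or pcDNA3 (0.1 μg/well), 4 h, then 10 h in complete medium. Compound (5, 10, 20 μM) or rosiglitazone 5 μM added for 6 h in serum-free medium; ONE-Glo luminescence as fold of control, n = 3.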

In data set [5] the test system is RAW264.7. Nature of the data set: Cytotoxicity against mouse RAW264.7 cells assessed as reduction in cell viability up to 50 uM after 24 hrs by WST assay. Conditions: raw264.7, 24 h. Summed up: (§2)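 Cells in high-glucose DMEM/10% heat-inactivated FBS with penicillin-streptomycin at 37 °C, 5% CO2; seeded 12 h, then exposed to compound for 24 h. WST reagent 1 h at 37 °C, absorbance at 450 nm.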

Data set [6] addresses T1, Peroxisome proliferator-activated receptor gamma (Mus musculus). As to the kind of experiment: Agonist activity at PPARgamma in LPS-stimulated mouse RAW264.7 cells assessed as inhibition of NF-kappaB p65 phosphorylation pretreated with compound for 1 hr followed by LPS stimulation for 30 mins by Western blot assay. Summed up: (§3)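 For the antagonist arm, GW9662 (10 μM) was added 1 h before. Phospho-p65 read by Western blot on 10% SDS-PAGE, β-actin reference; three independent experiments.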

The target is the same in data set [7]. Nature of the data set: Agonist activity at PPARgamma in LPS-stimulated mouse RAW264.7 cells assessed as inhibition of NF-kappaB signaling by measuring reduction in COX2 protein level pretreated with compound for 1 hr followed by LPS stimulation measured after 24 hrs by Western blot analysis.
For data set [8] the target is unchanged. Nature of the data set: Agonist activity at PPARgamma in LPS-stimulated mouse RAW264.7 cells assessed as inhibition of NF-kappaB signaling by measuring reduction in iNOS mRNA level pretreated with compound for 1 hr followed by LPS stimulation for 6 hrs by RT-PCR analysis. The essentials:
(§4)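 Trizol RNA, M-MLV cDNA, 27-cycle PCR, agarose gel with ethidium bromide stain; GAPDH as internal control. Three independent experiments.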

The target is the same in data set [9]. Nature of the data set: Agonist activity at PPARgamma in LPS-stimulated mouse RAW264.7 cells assessed as inhibition of NF-kappaB p65 phosphorylation at 30 uM pretreated with compound for 1 hr followed by LPS stimulation for 30 mins in presence of PPARgamma antagonist GW9662 by Western blot assay. The essentials: as §3
For data set [10] the target is unchanged. As to the kind of experiment: Agonist activity at PPARgamma in LPS-stimulated mouse RAW264.7 cells assessed as inhibition of NF-kappaB signaling by measuring reduction in TNFalpha mRNA level pretreated with compound for 1 hr followed by LPS stimulation for 6 hrs by RT-PCR analysis. The essentials:
as §4

Data set [11] has the same target. Nature of the data set: Agonist activity at PPARgamma in LPS-stimulated mouse RAW264.7 cells assessed as inhibition of NF-kappaB signaling by measuring reduction in COX2 mRNA level at 50 uM pretreated with compound for 1 hr followed by LPS stimulation for 6 hrs by RT-PCR analysis relative to control. Summed up: as §4
The target is the same in data set [12]. Nature of the data set: Agonist activity at PPARgamma in LPS-stimulated mouse RAW264.7 cells assessed as inhibition of NF-kappaB signaling by measuring reduction in IL-1beta mRNA level pretreated with compound for 1 hr followed by LPS stimulation for 6 hrs by RT-PCR analysis. Summed up:
as §4

Data set [13] shares this target. Nature of the data set: Agonist activity at PPARgamma in LPS-stimulated mouse RAW264.7 cells assessed as inhibition of NF-kappaB signaling by measuring reduction in IL-6 mRNA level pretreated with compound for 1 hr followed by LPS stimulation for 6 hrs by RT-PCR analysis. The essentials:
as §4

Data set [14] has the same target. As to the kind of experiment: Agonist activity at PPARgamma in LPS-stimulated mouse RAW264.7 cells assessed as inhibition of NF-kappaB signaling by measuring reduction in IL-1beta production pretreated with compound for 1 hr followed by LPS stimulation measured after 24 hrs by ELISA.
The target is the same in data set [15]. Nature of the data set: Agonist activity at PPARgamma in LPS-stimulated mouse RAW264.7 cells assessed as inhibition of NF-kappaB signaling by measuring reduction in IL-6 mRNA level at 50 uM pretreated with compound for 1 hr followed by LPS stimulation for 6 hrs by RT-PCR analysis relative to control. Summed up:
as §4

Data set [16] shares this target. Nature of the data set: Agonist activity at PPARgamma in LPS-stimulated mouse RAW264.7 cells assessed as inhibition of NF-kappaB signaling by measuring reduction in iNOS mRNA level at 50 uM pretreated with compound for 1 hr followed by LPS stimulation for 6 hrs by RT-PCR analysis relative to control. Summed up:
as §4

Data set [17] has the same target. Nature of the data set: Agonist activity at PPARgamma in LPS-stimulated mouse RAW264.7 cells assessed as inhibition of NF-kappaB signaling by measuring reduction in TNFalpha production pretreated with compound for 1 hr followed by LPS stimulation measured after 3 hrs by ELISA.
Data set [18] shares this target. Nature of the data set: Agonist activity at PPARgamma in LPS-stimulated mouse RAW264.7 cells assessed as inhibition of NF-kappaB signaling by measuring reduction in iNOS protein level pretreated with compound for 1 hr followed by LPS stimulation measured after 24 hrs by Western blot analysis.
The target is the same in data set [19]. Nature of the data set: Agonist activity at PPARgamma in LPS-stimulated mouse RAW264.7 cells assessed as inhibition of NF-kappaB signaling by measuring reduction in IL-1beta mRNA level at 50 uM pretreated with compound for 1 hr followed by LPS stimulation for 6 hrs by RT-PCR analysis relative to control. Summed up: as §4
Data set [20] in a line: Cytotoxicity against rat Ac2F cells assessed as reduction in cell viability up to 50 uM after 24 hrs by WST assay. Summed up: as §2
Data set [21] addresses T1, Peroxisome proliferator-activated receptor gamma (Mus musculus). As to the kind of experiment: Agonist activity at PPARgamma in LPS-stimulated mouse RAW264.7 cells assessed as inhibition of NF-kappaB signaling by measuring reduction in COX2 mRNA level pretreated with compound for 1 hr followed by LPS stimulation for 6 hrs by RT-PCR analysis. The essentials: as §4
Data set [22] deals with T2, Peroxisome proliferator-activated receptor gamma (Homo sapiens). Nature of the data set: Agonist activity at full length human flag-tagged PPARgamma1 […] expressed in rat Ac2F cells coexpressing PPRE-X3-TK after 6 hrs by one-glo luciferase reporter gene assay. The essentials:
as §1

Data set [23] deals with T1, Peroxisome proliferator-activated receptor gamma (Mus musculus). As to the kind of experiment: Agonist activity at PPARgamma in LPS-stimulated mouse RAW264.7 cells assessed as inhibition of NF-kappaB signaling by measuring reduction in TNFalpha mRNA level at 50 uM pretreated with compound for 1 hr followed by LPS stimulation for 6 hrs by RT-PCR analysis relative to control. Summed up:
as §4

Data set [24] has the same target. As to the kind of experiment: Agonist activity at PPARgamma in LPS-stimulated mouse RAW264.7 cells assessed as inhibition of NF-kappaB p65 phosphorylation at 30 uM pretreated with compound for 1 hr followed by LPS stimulation for 30 mins by Western blot assay relative to control. The essentials:
as §3

Calls of active or inactive are those of the source. The rule behind the calls is not given here.

Turning to `CN(CCOc1ccc(CC2SC(=O)NC2=O)cc1)c1ccccn1` (stereo not given), in data set [1], the fold change (FC) came to 2.3.
Take `COC(=O)CC/C(C)=C/CC/C(C)=C/Cc1cc(O)c(C)cc1O`: the inhibition entry in data set [2], in data set [3], in data set [6], in [7], in data set [8] and in data set [10] was “Dose-dependent effect” each time. In addition, the inhibition entry in data set [12], in data set [13], in data set [14], in data set [17], in data set [18] and in [21] was “Dose-dependent effect” throughout. The fold change (FC) was 3 in data set [4]; 2 in [11]; 5 in data set [15]; 5 in data set [16]; 2.5 in data set [19]; 1.8 in [1]. Further, the fold change (FC) in data set [23] worked out at 2; in [24], 2.8. Further, the Activity result in data set [5] was “Non-Toxic”; in [20], “Non-Toxic”; in data set [22] it was “Dose-dependent effect”. Also, in data set [9], the inhibition result is “inactive”.
